# Assay results: ChEMBL document CHEMBL4145448, “Broad activity of diphenyleneiodonium analogues against Mycobacterium tuberculosis, malaria parasites and bacterial pathogens” (Eur J Med Chem, 2018)
# Key:
# Plasmodium falciparum = experiment: Growth inhibition of CQ-sensitive GFP-fused Plasmodium falciparum D10 after 90 hrs by ethidium bromide staining based flow cytometry; type: functional, organism-based; settings: D10, 90 h
# Outline: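 Parasites cultured in human O+ erythrocytes in RPMI-HEPES pH 7.4 with hypoxanthine, NaHCO3, gentamicin and 0.5% Albumax II under 1% O2/4% CO2 at 37 °C. Synchronised to rings with heparin plus sorbitol. Set up at 1% parasitaemia and 1% haematocrit with 10x compound added. Cultured 90 h to next-cycle trophozoites. Stained with 10 µg/mL ethidium bromide for 1 h, washed, parasitaemia counted by flow cytometry with GFP gating.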
# Pseudomonas aeruginosa [1] = experiment: Antibacterial activity against Pseudomonas aeruginosa ATCC 27853 after 18 hrs by broth microdilution method; type: functional; settings: ATCC 27853, 18 h
# Outline: (§1)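 Broth microdilution per CLSI in cation-adjusted Mueller-Hinton broth. 100 µL inoculum (~10^6 cfu/mL in CaMHB) mixed with 100 µL CaMHB containing compound, 0 to 128 µM. Incubated 18 h at 37 °C. MIC taken as the lowest concentration with no visible growth. Polymyxin B served as positive control. Isolates were stored at -80 °C in tryptone soy broth with 20% glycerol.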
# Pseudomonas aeruginosa [2] = experiment: Antibacterial activity against Pseudomonas aeruginosa isolate 912 after 18 hrs by broth microdilution method; type: functional; settings: isolate 912, 18 h; outline: as §1
# Pseudomonas aeruginosa [3] = experiment: Antibacterial activity against Pseudomonas aeruginosa isolate 19147nm after 18 hrs by broth microdilution method; type: functional; outline: as §1
# Klebsiella pneumoniae [4] = experiment: Antibacterial activity against Klebsiella pneumoniae ATCC 13883 after 18 hrs by broth microdilution method; type: functional; settings: ATCC 13883, 18 h; outline: as §1
# Klebsiella pneumoniae [5] = experiment: Antibacterial activity against Klebsiella pneumoniae isolate 224-11-C after 18 hrs by broth microdilution method; type: functional; outline: as §1
# Escherichia coli [6] = experiment: Antibacterial activity against Escherichia coli N2381 after 18 hrs by broth microdilution method; type: functional; settings: N2381, 18 h; outline: as §1
# Escherichia coli [7] = experiment: Antibacterial activity against Escherichia coli N11281 after 18 hrs by broth microdilution method; type: functional; settings: N11281, 18 h; outline: as §1
# [8] = Selectivity index, ratio of CC50 for human HepG2 cells in presence of 1% FBS to MIC for Pseudomonas aeruginosa isolate 912; type: toxicity; settings: read-out: Selectivity Index
# Outline: (§2)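 Selectivity index is CC50 (1% FBS) divided by MIC. […] They then got compound at 300 to 0.14 µM (3-fold steps) for 24 h at 37 °C, 5% CO2. Resazurin (10 µM, 2 h) was read at ex/em 560/590 in duplicate wells. For MIC, CLSI broth microdilution was run in CaMHB with ~10^6 cfu/mL inoculum and 0–128 µM compound.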
# [9] = Selectivity index, ratio of CC50 for human HepG2 cells in presence of 1% FBS to MIC for Pseudomonas aeruginosa isolate 19147nm; type: toxicity; settings: read-out: Selectivity Index; outline: as §2
# [10] = Selectivity index, ratio of CC50 for human HepG2 cells in presence of 1% FBS to MIC for Pseudomonas aeruginosa isolate 18878B klon 1; type: toxicity; settings: read-out: Selectivity Index; outline: as §2
# [11] = Selectivity index, ratio of CC50 for human HepG2 cells in presence of 1% FBS to MIC for Pseudomonas aeruginosa isolate M146201; type: toxicity; settings: read-out: Selectivity Index; outline: as §2
# [12] = Selectivity index, ratio of CC50 for human HepG2 cells in presence of 1% FBS to MIC for Acinetobacter baumannii isolate 246-01-C; type: toxicity; settings: read-out: Selectivity Index
# [13] = Selectivity index, ratio of CC50 for human HepG2 cells in presence of 1% FBS to MIC for methicillin-resistant Staphylococcus aureus ATCC 43300; type: toxicity; settings: read-out: Selectivity Index; outline: as §2
# [14] = Selectivity index, ratio of CC50 for human HepG2 cells in presence of 1% FBS to MIC for Klebsiella pneumoniae isolate 248-33-D; type: toxicity; settings: read-out: Selectivity Index
# [15] = Selectivity index, ratio of CC50 for human HepG2 cells in presence of 1% FBS to MIC for Escherichia coli N4149; type: toxicity; settings: read-out: Selectivity Index
# [16] = Selectivity index, ratio of CC50 for human HepG2 cells in presence of 1% FBS to MIC for Mycobacterium tuberculosis H37Rv ATCC 25618; type: toxicity; settings: read-out: Selectivity Index
# [17] = Selectivity index, ratio of CC50 for human HepG2 cells in presence of 1% FBS to IC50 for CQ-sensitive GFP-fused Plasmodium falciparum D10; type: toxicity; settings: read-out: Ratio IC50
# [18] = Cytotoxicity against human HepG2 cells after 24 hrs in presence of 1% FBS by resazurin dye based assay; type: cell-based
# Outline: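 HepG2 cells seeded at 4000/well in DMEM with 1% FBS and allowed to attach for 24 h at 37 °C, 5% CO2. Compounds added from 300 to 0.14 µM in 3-fold steps and incubated 24 h. 10 µM resazurin added for 2 h, fluorescence read at ex/em 560/590. Percent viability computed relative to untreated and negative controls, duplicate wells.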
Compound,IC50 (Plasmodium falciparum),MIC (Pseudomonas aeruginosa [1]),MIC (Pseudomonas aeruginosa [2]),MIC (Pseudomonas aeruginosa [3]),MIC (Klebsiella pneumoniae [4]),MIC (Klebsiella pneumoniae [5]),MIC (Escherichia coli [6]),MIC (Escherichia coli [7]),selectivity ratio [8],selectivity ratio [9],selectivity ratio [10],selectivity ratio [11],selectivity ratio [12],selectivity ratio [13],selectivity ratio [14],selectivity ratio [15],selectivity ratio [16],selectivity ratio [17],CC50 at 24 h [18]
Cc1ccc2c(c1)-c1ccccc1[I+]2,80 nM,> 73 µM,9 µM,9 µM,72 µM,> 72 µM,72 µM,72 µM,4.2,4.2,4.2,1,4.2,4.2,0.52,> 0.52,66,500,37.5 µM
N#Cc1ccc2c(c1)[I+]c1ccccc1-2,50 nM,35 µM,4.4 µM,2.2 µM,18 µM,> 71 µM,71 µM,71 µM,0.75,1.5,0.75,0.19,0.19,0.75,> 0.05,0.05,12,62,3.3 µM
Fc1ccc2c(c1)[I+]c1ccccc1-2,60 nM,8.9 µM,1.1 µM,0.56 µM,36 µM,72 µM,18 µM,18 µM,5.3,11,5.3,2.6,2.6,2.6,0.16,0.08,20,105,5.9 µM
COc1cccc2c1-c1ccccc1[I+]2,170 nM,> 70 µM,70 µM,70 µM,> 70 µM,> 70 µM,70 µM,> 70 µM,0.55,0.55,0.55,> 0.55,0.55,1.1,> 0.55,> 0.55,8.8,225,38.3 µM
COc1ccc2c(c1)[I+]c1ccccc1-2,,> 70 µM,> 70 µM,8.7 µM,> 70 µM,> 70 µM,35 µM,> 70 µM,> 0.11,0.81,0.39,0.11,0.21,1.6,> 0.11,> 0.11,24,,6.8 µM
COc1ccc2c(c1)-c1ccccc1[I+]2,100 nM,> 70 µM,8.7 µM,18 µM,70 µM,> 70 µM,> 70 µM,> 70 µM,2.3,1.2,0.58,0.29,0.58,1.5,> 0.29,> 0.29,19,213,20.2 µM
Clc1ccc2c(c1)[I+]c1ccccc1-2,70 nM,8.7 µM,1.1 µM,0.54 µM,8.7 µM,17 µM,8.7 µM,4.3 µM,1,2,2,0.51,0.51,0.51,0.06,0.13,3.9,15,1.1 µM
Fc1ccc2c(c1)-c1ccccc1[I+]2,100 nM,18 µM,2.2 µM,1.1 µM,18 µM,36 µM,18 µM,18 µM,5.3,11,5.3,2.7,2.7,2.7,0.67,0.33,41,125,11.9 µM
Cc1cccc2c1-c1ccccc1[I+]2,70 nM,18 µM,1.1 µM,0.57 µM,18 µM,> 72 µM,18 µM,18 µM,2.3,4.6,2.3,1.2,1.2,0.07,> 0.04,> 0.04,19,37,2.6 µM
